In ChEMBL document CHEMBL1154829, “Iridoids from Fraxinus excelsior with adipocyte differentiation-inhibitory and PPARalpha activation activity” (2010):
Activity calls are given as the source filed them. The calls are words filed in the database; no cut-off is given here.

How the values were obtained:
3T3-L1 [1] = test: Inhibition of adipocyte differentiation in mouse 3T3L1 cells assessed as inhibition of 2 deoxy-D[3H]glucose uptake at 0.05 mg/ml […] by scintillation counter relative to control; format: functional
3T3-L1 [2] = test: Inhibition of adipocyte differentiation in mouse 3T3L1 cells assessed as inhibition of 2 deoxy-D[3H]glucose uptake at 0.2 mg/ml […] by scintillation counter relative to control; format: functional
3T3-L1 [3] = test: Inhibition of adipocyte differentiation in mouse 3T3L1 cells assessed as inhibition of 2 deoxy-D[3H]glucose uptake at 0.5 mg/ml after 15 mins by scintillation counter relative to control; format: functional
3T3-L1 [4] = test: Inhibition of adipocyte differentiation in mouse 3T3L1 cells assessed as inhibition of 2 deoxy-D[3H]glucose uptake at 1 mg/ml […] by scintillation counter relative to control; format: functional
[5] = target: T1, Peroxisome proliferator-activated receptor alpha (Homo sapiens) (UniProt Q07869); test: Activation of PPARalpha transfected into HEK cells at 100 uM by luciferase assay; format: cell-based; conditions: HEK293
T1 sequence (whole entry): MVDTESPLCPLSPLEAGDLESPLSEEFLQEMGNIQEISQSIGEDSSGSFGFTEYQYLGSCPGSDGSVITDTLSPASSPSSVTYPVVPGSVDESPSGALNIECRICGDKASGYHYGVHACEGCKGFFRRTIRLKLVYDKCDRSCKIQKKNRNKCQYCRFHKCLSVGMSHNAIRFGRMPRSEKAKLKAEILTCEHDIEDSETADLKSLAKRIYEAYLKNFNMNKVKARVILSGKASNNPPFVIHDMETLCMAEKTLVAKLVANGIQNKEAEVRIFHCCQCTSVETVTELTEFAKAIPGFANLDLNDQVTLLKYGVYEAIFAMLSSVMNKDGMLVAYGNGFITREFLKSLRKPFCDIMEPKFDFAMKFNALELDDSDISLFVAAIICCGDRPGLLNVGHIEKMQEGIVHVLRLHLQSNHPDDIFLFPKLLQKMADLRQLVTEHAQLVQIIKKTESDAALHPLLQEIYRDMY
Procedure, shortened: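 HEK cells in DMEM with 10% FBS, 1% penicillin-streptomycin and 2 mM L-glutamine at 37 °C, 5% CO2. Seeded at 80 000/well 24 h before PEI transfection (1 µg plasmid, 4 h). Compounds dissolved in DMSO and added in supplemented DMEM for 48 h. Lysate luciferase read by luminometer, normalized to β-gal, relative to DMSO control. Three independent runs; mean ± SD.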

[6] = target: T2, Solute carrier family 2, facilitated glucose transporter member 4 (Homo sapiens) (UniProt P14672); test: Stimulation of GLUT4 glucose transport
T2 sequence (whole entry): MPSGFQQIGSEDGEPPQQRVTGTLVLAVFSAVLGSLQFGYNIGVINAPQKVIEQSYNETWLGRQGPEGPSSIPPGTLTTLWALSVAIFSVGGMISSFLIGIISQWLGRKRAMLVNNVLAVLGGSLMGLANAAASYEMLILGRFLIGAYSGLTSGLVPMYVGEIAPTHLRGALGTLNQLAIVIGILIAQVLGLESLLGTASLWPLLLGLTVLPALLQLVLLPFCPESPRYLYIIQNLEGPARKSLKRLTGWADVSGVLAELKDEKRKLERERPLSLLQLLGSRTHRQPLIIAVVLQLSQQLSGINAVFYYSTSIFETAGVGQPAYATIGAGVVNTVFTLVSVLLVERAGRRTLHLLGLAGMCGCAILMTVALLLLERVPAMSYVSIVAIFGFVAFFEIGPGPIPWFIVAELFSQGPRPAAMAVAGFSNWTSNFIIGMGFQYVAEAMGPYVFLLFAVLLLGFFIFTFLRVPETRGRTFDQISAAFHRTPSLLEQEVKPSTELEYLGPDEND

3T3-L1 [7] = test: Inhibition of adipocyte differentiation in mouse 3T3L1 cells assessed as inhibition of 2 deoxy-D[3H]glucose uptake at 0.01 mg/ml […] by scintillation counter relative to control; format: functional
3T3-L1 [8] = test: Inhibition of adipocyte differentiation in mouse 3T3L1 cells assessed as inhibition of 2 deoxy-D[3H]glucose uptake at 0.1 mg/ml […] by scintillation counter relative to control; format: functional

Row | Structure (SMILES) | Activity [5] [%] | activation [6] | inhibition at 50 µg/mL (3T3-L1 [1]) [%] | inhibition at 200 µg/mL (3T3-L1 [2]) [%] | inhibition at 500 µg/mL (3T3-L1 [3]) [%] | inhibition at 1000 µg/mL (3T3-L1 [4]) [%] | inhibition at 10 µg/mL (3T3-L1 [7]) [%] | inhibition at 100 µg/mL (3T3-L1 [8]) [%]
1 | O=C(O)C1CN2C(N1)[C@H](O)[C@@H](O)[C@H](O)[C@H]2CO (stereo partly drawn) | 21 | inactive | 2.3 | -8.3 | -10.4 | -2.1 |  | 
2 | C/C=C1/[C@H](O[C@@H]2O[C@H](CO)[C@@H](O)[C@H](O[C@@H]3O[C@H](CO)[C@@H](O)[C@H](O)[C@H]3O)[C@H]2O)OC=C(C(=O)OC)[C@H]1CC(=O)Oc1ccc(CCO)cc1 |  |  | -17.1 |  |  |  | 77.6 | -49.7
3 | C/C=C1\[C@H](O[C@@H]2O[C@H](CO)[C@@H](O)[C@H](O)[C@H]2O)OC=C(C(=O)OC)[C@H]1CC(=O)O |  | inactive | -34.8 |  |  |  | -7.9 | -85.2
4 | C/C=C1/[C@H](O[C@@H]2O[C@H](CO)[C@@H](O)[C@H](O)[C@H]2O)OC=C(C(=O)OC)[C@H]1CC(=O)OCCc1ccc(O)cc1 [LIGSTROSIDE] |  | inactive | -76.4 |  |  |  | -9.3 | -9.8

Continued, in another order:

Row | Activity [5] [%] | activation [6] | Structure (SMILES) | inhibition at 50 µg/mL (3T3-L1 [1]) [%] | inhibition at 200 µg/mL (3T3-L1 [2]) [%] | inhibition at 500 µg/mL (3T3-L1 [3]) [%] | inhibition at 1000 µg/mL (3T3-L1 [4]) [%] | inhibition at 10 µg/mL (3T3-L1 [7]) [%] | inhibition at 100 µg/mL (3T3-L1 [8]) [%]
5 |  | inactive | C/C=C1/[C@H](O[C@@H]2O[C@H](CO[C@@H]3O[C@H](CO)[C@@H](O)[C@H](O)[C@H]3O)[C@@H](O)[C@H](O)[C@H]2O)OC=C(C(=O)OC)[C@H]1CC(=O)OC [EXCELSIDE A] | 30.9 |  |  |  | 102 | -16.6
6 | 24.8 | inactive | C/C=C1/[C@H](O[C@@H]2O[C@H](CO[C@@H]3O[C@H](CO)[C@@H](O)[C@H](O)[C@H]3O)[C@@H](O)[C@H](O)[C@H]2O)OC=C(C(=O)OC)[C@H]1CC(=O)OCCc1ccc(O)cc1 [EXCELSIDE B] | -16.7 | -30.8 | -22.7 | -24.3 |  | 
7 | 12.2 | inactive | C/C=C1\C(CC(=O)OC[C@H]2O[C@@H](OCCc3ccc(O)cc3)[C@H](O)[C@@H](O)[C@@H]2O)C(C(=O)OC)=CO[C@H]1O[C@@H]1O[C@H](CO)[C@@H](O)[C@H](O)[C@H]1O (stereo partly drawn) [NUZHENIDE] | -15.2 | -28.3 | -27.9 | -38.2 |  | 
8 | 27.9 | inactive | C/C=C1\[C@H](O[C@@H]2O[C@H](CO)[C@@H](O)[C@H](O)[C@H]2O)OC=C(C(=O)OC)[C@H]1CC(=O)OC [OLEOSIDE DIMETHYL ESTER] | -7.3 |  |  |  | 78.2 | -81
